Source: ChEMBL document CHEMBL1926642, “Relevance of the C-5 position to schweinfurthin induced cytotoxicity” (2011)

Tests used:
Assay type in all cases: functional
UACC-62 = test: Growth inhibition of human UACC62 cells after 48 hrs by sulforhodamine B assay; conditions: UACC-62, 48 h
COLO 205 = test: Growth inhibition of human COLO205 cells after 48 hrs by sulforhodamine B assay; conditions: COLO 205, 48 h
NCI-H522 = test: Growth inhibition of human NCI-H522 cells after 48 hrs by sulforhodamine B assay; conditions: NCI-H522, 48 h
KM12 = test: Growth inhibition of human KM12 cells after 48 hrs by sulforhodamine B assay; conditions: KM12, 48 h
NCI/ADR-RES = test: Growth inhibition of human NCI/ADR-RES cells after 48 hrs by sulforhodamine B assay
NCI-H322M = test: Growth inhibition of human NCI-H322M cells after 48 hrs by sulforhodamine B assay
786-0 = test: Growth inhibition of human 786-0 cells after 48 hrs by sulforhodamine B assay; conditions: 786-0, 48 h
M14 = test: Growth inhibition of human M14 cells after 48 hrs by sulforhodamine B assay; conditions: M14, 48 h
HCC 2998 = test: Growth inhibition of human HCC2998 cells after 48 hrs by sulforhodamine B assay; conditions: HCC 2998, 48 h
OVCAR-4 = test: Growth inhibition of human OVCAR4 cells after 48 hrs by sulforhodamine B assay; conditions: OVCAR-4, 48 h
NCI-H460 = test: Growth inhibition of human NCI-H460 cells after 48 hrs by sulforhodamine B assay; conditions: NCI-H460, 48 h
HCT-15 = test: Growth inhibition of human HCT15 cells after 48 hrs by sulforhodamine B assay; conditions: HCT-15, 48 h
OVCAR-3 = test: Growth inhibition of human OVCAR3 cells after 48 hrs by sulforhodamine B assay; conditions: OVCAR-3, 48 h
HL-60(TB) = test: Growth inhibition of human HL-60(TB) cells after 48 hrs by sulforhodamine B assay; conditions: HL-60, 48 h
Outline: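 Run in the NCI 60 cell-line screen as the full 5-dose assay that follows initial single-dose testing; GI50 is read from the dose series.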

SN12C = test: Growth inhibition of human SN12C cells after 48 hrs by sulforhodamine B assay
SK-MEL-28 = test: Growth inhibition of human SK-MEL-28 cells after 48 hrs by sulforhodamine B assay; conditions: SK-MEL-28, 48 h
SF-295 = test: Growth inhibition of human SF295 cells after 48 hrs by sulforhodamine B assay; conditions: SF-295, 48 h
EKVX = test: Growth inhibition of human EKVX cells after 48 hrs by sulforhodamine B assay
SK-MEL-2 = test: Growth inhibition of human SK-MEL-2 cells after 48 hrs by sulforhodamine B assay; conditions: SK-MEL-2, 48 h
IGROV-1 = test: Growth inhibition of human IGROV1 cells after 48 hrs by sulforhodamine B assay; conditions: IGROV-1, 48 h
LOX IMVI = test: Growth inhibition of human LOXIMVI cells after 48 hrs by sulforhodamine B assay
SNB-19 = test: Growth inhibition of human SNB19 cells after 48 hrs by sulforhodamine B assay; conditions: SNB-19, 48 h
SNB-75 = test: Growth inhibition of human SNB75 cells after 48 hrs by sulforhodamine B assay; conditions: SNB-75, 48 h
SK-OV-3 = test: Growth inhibition of human SKOV3 cells after 48 hrs by sulforhodamine B assay; conditions: SK-OV-3, 48 h
CAKI-1 = test: Growth inhibition of human Caki1 cells after 48 hrs by sulforhodamine B assay; conditions: CAKI-1, 48 h
NCI-H226 = test: Growth inhibition of human NCI-H226 cells after 48 hrs by sulforhodamine B assay; conditions: NCI-H226, 48 h
T47D = test: Growth inhibition of human T47D cells after 48 hrs by sulforhodamine B assay
SF-268 = test: Growth inhibition of human SF268 cells after 48 hrs by sulforhodamine B assay; conditions: SF-268, 48 h
K562 = test: Growth inhibition of human K562 cells after 48 hrs by sulforhodamine B assay; conditions: K562, 48 h
SK-MEL-5 = test: Growth inhibition of human SK-MEL-5 cells after 48 hrs by sulforhodamine B assay; conditions: SK-MEL-5, 48 h
RPMI-8226 = test: Growth inhibition of human RPMI8226 cells after 48 hrs by sulforhodamine B assay; conditions: RPMI-8226, 48 h
UACC-257 = test: Growth inhibition of human UACC257 cells after 48 hrs by sulforhodamine B assay; conditions: UACC-257, 48 h
[1] = read-out: pLC50 (the source's name) (converted)

COCOc1cc(/C=C/c2cc(CO)c3c(c2)C[C@@H]2C(C)(C)[C@H](O)CC[C@@]2(C)O3)cc(OC)c1C/C=C(\C)CCC=C(C)C showed a GI50 (UACC-62) of 0.55 µM, an LC50 (50% lethal concentration) (UACC-62) of 57.5 µM and a TGI (UACC-62; read-out: pTGI (converted)) of 10.7 µM. For the same compound, the GI50 (COLO 205) was 3.55 µM, the LC50 (COLO 205) was 66.1 µM and the TGI (COLO 205; read-out: pTGI (converted)) was 14.1 µM. For the same compound, the GI50 (NCI-H522) was 10.5 µM, the LC50 (NCI-H522) was 77.6 µM and the TGI (NCI-H522; read-out: pTGI (converted)) was 28.2 µM. For the same compound, the GI50 (KM12) was 4.27 µM, the LC50 (KM12) was 57.5 µM and the TGI (KM12; read-out: pTGI (converted)) was 21.4 µM. For the same compound, the GI50 (NCI/ADR-RES) was 8.13 µM, the LC50 (NCI/ADR-RES) was 95.5 µM and the TGI (NCI/ADR-RES; read-out: pTGI (converted)) was 29.5 µM. It also gave a GI50 (NCI-H322M) of 22.4 µM, an LC50 (NCI-H322M) of over 100 µM and a TGI (NCI-H322M; read-out: pTGI (converted)) of 91.2 µM. For the same compound, the GI50 (786-0) was 0.158 µM, the CC50 (786-0; [1]) was 8.32 µM and the TGI (786-0; read-out: pTGI (converted)) was 0.912 µM. The GI50 (M14) was 0.692 µM, the LC50 (M14) was over 100 µM and the TGI (M14; read-out: pTGI (converted)) was 21.9 µM. For the same compound, the GI50 (HCC 2998) was 10.7 µM, the LC50 (HCC 2998) was 70.8 µM and the TGI (HCC 2998; read-out: pTGI (converted)) was 27.5 µM. It also gave a GI50 (OVCAR-4) of 7.24 µM, an LC50 (OVCAR-4) of over 100 µM and a TGI (OVCAR-4; read-out: pTGI (converted)) of 44.7 µM. The GI50 (NCI-H460) was 0.871 µM, the LC50 (concentration killing 50% of cells) (NCI-H460) was over 100 µM and the TGI (NCI-H460; read-out: pTGI (converted)) was over 100 µM. For the same compound, the GI50 (HCT-15) was 1.35 µM, the LC50 (HCT-15) was 81.3 µM and the TGI (HCT-15; read-out: pTGI (converted)) was 10.2 µM. For the same compound, the GI50 (OVCAR-3) was 12.6 µM, the LC50 (OVCAR-3) was 60.3 µM and the TGI (OVCAR-3; read-out: pTGI (converted)) was 27.5 µM. It also gave a GI50 (HL-60(TB)) of 0.661 µM, a CC50 (HL-60(TB); [1]) of over 100 µM and a TGI (HL-60(TB); read-out: pTGI (converted)) of 33.9 µM. The GI50 (SN12C) was 6.61 µM, the LC50 (SN12C) was 58.9 µM and the TGI (SN12C; read-out: pTGI (converted)) was 22.4 µM. The GI50 (SK-MEL-28) was 1.2 µM, the CC50 (SK-MEL-28; [1]) was over 100 µM and the TGI (SK-MEL-28; read-out: pTGI (converted)) was 30.9 µM. The LC50 (SF-295) was 33.9 µM, the GI50 (SF-295; read-out: GI50) was 0.15 µM and the GI50 (SF-295; read-out: pGI50 (converted)) was 0.151 µM. It also gave a TGI (SF-295; read-out: pTGI (converted)) of 0.501 µM, a GI50 (EKVX) of 4.47 µM and an LC50 (50% lethal concentration) (EKVX) of over 100 µM. It also gave a TGI (EKVX; read-out: pTGI (converted)) of 83.2 µM, a GI50 (SK-MEL-2) of 17.8 µM and an LC50 (SK-MEL-2) of over 100 µM. The TGI (SK-MEL-2; read-out: pTGI (converted)) was 66.1 µM, the GI50 (IGROV-1) was 15.8 µM and the LC50 (IGROV-1) was over 100 µM. The TGI (IGROV-1; read-out: pTGI (converted)) was over 100 µM, the GI50 (LOX IMVI) was 0.55 µM and the LC50 (LOX IMVI) was 18.2 µM. The TGI (LOX IMVI; read-out: pTGI (converted)) was 3.02 µM, the GI50 (SNB-19) was 11.2 µM and the LC50 (SNB-19) was 77.6 µM. It also gave a TGI (SNB-19; read-out: pTGI (converted)) of 29.5 µM, a GI50 (SNB-75) of 0.263 µM and an LC50 (SNB-75) of over 100 µM. The TGI (SNB-75; read-out: pTGI (converted)) was 14.8 µM, the GI50 (SK-OV-3) was 19.5 µM and the LC50 (SK-OV-3) was over 100 µM. For the same compound, the TGI (SK-OV-3; read-out: pTGI (converted)) was 81.3 µM, the GI50 (CAKI-1) was 0.813 µM and the LC50 (CAKI-1) was over 100 µM. It also gave a TGI (CAKI-1; read-out: pTGI (converted)) of 15.1 µM, a GI50 (NCI-H226) of 14.5 µM and an LC50 (NCI-H226) of 64.6 µM. The TGI (NCI-H226; read-out: pTGI (converted)) was 30.2 µM, the GI50 (T47D) was 11.5 µM and the LC50 (T47D) was over 100 µM. It also gave a TGI (T47D; read-out: pTGI (converted)) of 49 µM, a GI50 (SF-268) of 4.07 µM and an LC50 (SF-268) of 55 µM. It also gave a TGI (SF-268; read-out: pTGI (converted)) of 20.9 µM, a GI50 (K562) of 2.51 µM and an LC50 (K562) of over 100 µM. It also gave a TGI (K562; read-out: pTGI (converted)) of 28.8 µM, a GI50 (SK-MEL-5) of 2.24 µM and an LC50 (SK-MEL-5) of 40.7 µM. For the same compound, the TGI (SK-MEL-5; read-out: pTGI (converted)) was 12.3 µM, the GI50 (RPMI-8226) was 0.479 µM and the LC50 (RPMI-8226) was over 100 µM. It also gave a TGI (RPMI-8226; read-out: pTGI (converted)) of over 100 µM, a GI50 (UACC-257) of 3.47 µM and an LC50 (UACC-257) of over 100 µM. The TGI (UACC-257; read-out: pTGI (converted)) was 39.8 µM.
